Published values gathered from unrelated publications.
Lines come from different studies, so protocols differ.
Target: Serine/threonine-protein kinase Nek3 (NEK3, Homo sapiens, UniProt P51956)
One construct used (P51956 1-506): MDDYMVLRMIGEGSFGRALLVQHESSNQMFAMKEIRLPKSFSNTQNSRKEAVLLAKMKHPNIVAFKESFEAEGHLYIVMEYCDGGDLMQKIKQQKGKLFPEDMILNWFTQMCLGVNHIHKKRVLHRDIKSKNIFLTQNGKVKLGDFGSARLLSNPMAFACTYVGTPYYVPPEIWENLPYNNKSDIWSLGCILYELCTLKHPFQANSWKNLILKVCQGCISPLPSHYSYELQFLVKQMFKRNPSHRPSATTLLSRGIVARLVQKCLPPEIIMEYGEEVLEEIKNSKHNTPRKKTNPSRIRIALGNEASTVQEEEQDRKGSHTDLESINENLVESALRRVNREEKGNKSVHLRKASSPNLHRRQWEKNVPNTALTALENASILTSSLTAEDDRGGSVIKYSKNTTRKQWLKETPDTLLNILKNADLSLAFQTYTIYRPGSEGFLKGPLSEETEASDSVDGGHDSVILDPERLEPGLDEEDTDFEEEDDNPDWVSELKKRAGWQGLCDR

| Compound | effect on | method | tested at | remaining binding [%] |
| --- | --- | --- | --- | --- |
| c1cnn2ncc(-c3ccnc(N4CCC45COC5)n3)c2c1 | binding |  | 1 µM | 64 |
| Cc1nccc(COC(=O)N2C[C@@H]3[C@@H](CNC(=O)c4ccc5[nH]nnc5c4)[C@@H]3C2)n1 | cell-free assay | competition with immobilised ligand | 1 µM | 100 |
| F[C@@H]1CCN(c2nccc(-c3cnn4ncccc34)n2)C1 | binding |  | 1 µM | 90 |
| CC(C)CC(=O)N1CCc2nc(-c3ccc(Br)cc3)nc(N(C)Cc3ccccc3)c2C1 | cell-free assay | competition with immobilised ligand | 0.1 µM | 100 |
| COc1ncc2cc3ccccc3nc2c1C#N | cell-free assay | competition with immobilised ligand | 5 µM | 100 |
| CN(C)c1nccc(-c2cnc3ncccn23)n1 | binding |  | 1 µM | 100 |
| O=C(Nc1cnc(Oc2ccc(F)cc2)nc1)N1CCc2ncccc2[C@@H]1c1ccc(F)cc1 | cell-free assay | competition with immobilised ligand | 1 µM | 67 |
| O=C(c1ccc(Nc2ncc(Cl)c(-c3ccc(Cl)s3)n2)cc1)N1CCC(N2CCCC2)CC1 | binding | competition with immobilised ligand | 1 µM | 0.45 |
| O=C(O)[C@H]1[C@H](Cn2nnc3ccccc3c2=O)CC[C@@H]1C(=O)c1ccc(OCCC2CCOCC2)cc1 | cell-free assay | competition with immobilised ligand | 1 µM | 86 |
| O=C(Nc1c[nH]nc1C(=O)NC1CCNCC1)c1cc(F)cc(F)c1 | binding | competition with immobilised ligand | 1 µM | 100 |
| CCCOc1ccc([C@@H]2[C@@H](C(=O)O)[C@H](c3ccc4c(c3)OCO4)CN2CC(=O)Nc2c(CC)cccc2CC)cc1 | cell-free assay | competition with immobilised ligand | 1 µM | 100 |
| C[C@H]1CCN(c2nccc(-c3cnn4ncccc34)n2)C1 | binding |  | 1 µM | 70 |
| CNC(=O)[C@@H]1CC[C@@H](n2c(-c3ccc4cnccc4c3)nc3ccc(C(=O)NCc4cccc(C(N)=O)c4)cc32)C1 | binding | competition with immobilised ligand | 1 µM | 61 |
| C=CC(=O)N1CCC(C(=O)NCC(=O)N2CCN(c3nc(-c4cnc(N)nc4C(F)F)nc(N4CCOCC4)n3)CC2)CC1 | binding | competition with immobilised ligand | 1 µM | 51 |
| CCOCCn1cc(C(=O)Nc2ccc(-n3nc(-c4cccnc4)cc3C(F)(F)F)cn2)ccc1=O | cell-free assay | competition with immobilised ligand | 1 µM | 100 |
| CN(C)c1ncc(F)c(-c2cnn3ncccc23)n1 | binding |  | 1 µM | 70 |
| O=C(NCCCN1CCOCC1)c1ccc(Nc2nccc(-c3cc4ccccc4s3)n2)cc1 | binding | competition with immobilised ligand | 1 µM | 2.7 |
| FC(F)(F)Oc1cccc(-c2cnc3ccc(-c4ccncc4)nn23)c1 | cell-free assay | competition with immobilised ligand | 5 µM | 73 |
| C[C@@H](c1ccc(-n2cnc3c(N)ncnc32)cc1)N1CCc2nn(C)c(Cc3ccccc3)c2C1=O | binding | competition with immobilised ligand | 0.1 µM | 30 |
| N[C@@H]1CCN(c2nccc(-c3cnn4ncccc34)n2)C1 | binding |  | 1 µM | 95 |
| O=C(NCCCN1CCOCC1)c1ccc(Nc2ncc(Cl)c(-c3ccc(Cl)s3)n2)cc1 | binding | competition with immobilised ligand | 1 µM | 0.5 |
